# MC4R antag cAMP = MC4R antagonists of cAMP signaling, primary screen, cell-based, TR-FRET, antagonist arm of biased-ligand search | Melanocortin receptor 4 (Homo sapiens), P32245 | MC4R-expressing cells, MTII-stimulated cAMP, LANCE TR-FRET | inhibition, % at 6.5 µM | hit rate 0.48% among 360,000;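 active = inhibition above its plate's cutoff, the mean of tested wells on that plate plus 3 SD, cut at about 29% in these data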;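 also: 0% = Melanotan II alone and 100% = Melanotan II plus saturating MCL0020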
# Target sequence (P32245 whole entry, looked up): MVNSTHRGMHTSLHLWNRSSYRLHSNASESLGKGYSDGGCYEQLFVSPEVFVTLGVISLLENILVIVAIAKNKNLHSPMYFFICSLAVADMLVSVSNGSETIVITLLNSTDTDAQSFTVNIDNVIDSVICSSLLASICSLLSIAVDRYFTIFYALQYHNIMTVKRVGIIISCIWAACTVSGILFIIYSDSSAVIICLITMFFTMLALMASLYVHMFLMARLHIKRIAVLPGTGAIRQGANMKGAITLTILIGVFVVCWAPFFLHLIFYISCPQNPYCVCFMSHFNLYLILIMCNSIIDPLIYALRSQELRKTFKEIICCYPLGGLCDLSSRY
#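 Material: human MC4R-expressing U2OS cells. Probe or stimulus: Melanotan II challenge. Dosing: 6.5 µM single dose. Times: 30-min compound, 1-h challenge, 1-h detection, room temperature. Technique: TR-FRET with Eu-cAMP and labeled anti-cAMP, 671 nm. Replication: singlicate.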
# SMARCA2 activ = SMARCA2 (BRM) function activators, primary screen, cell-based, luminescence, high throughput; MG213 cells, MMTV-luciferase reporter, dexamethasone, overnight; AID 652017, 2013; hit rate 1% among 370,000; activation, % at 9.1 µM; in the data active = activation above about 7.8%;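 also: 0% = vehicle wells and 100% = reference activator wells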
# CFTR F508del cor = F508del CFTR correction, initial screen, CFBE line, single point | CFBE cells, YFP halide quenching; stimulated with forskolin plus potentiator P3; % fluorescence drop versus neutral controls | activity (quench increase), % at 7.58 µM | hit rate 0.36% among 350,000;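 active = mean added fluorescence quench of at least 8% versus neutral control, with both replicates also reaching 8%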;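 also: cells transiently co-express mutant CFTR-F508del with the halide-sensitive YFP; corrector assay measuring rescue of mutant channel to the surface after 24 h compound exposure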
# MC4R ag barr = MC4R agonists recruiting beta-arrestin, primary screen, cell-based, luminescence, agonist arm of biased-ligand search; Melanocortin receptor 4 (Homo sapiens), P32245; U2OS MC4R beta-arrestin complementation; percent of melanotan II response, DMSO zero; activation, % at 8.9 µM; hit rate 0.98% among 360,000; AID 540308, 2011;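 active = activation above a per-plate cutoff, the mean activation of sample wells on that plate plus 3 SD, cut at about 8% in these data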
# SMARCA2 conf = SMARCA2 (BRM) function activators, confirmation, cell-based, luminescence, triplicate. shares compounds with SMARCA2 activ. MG213 cells, MMTV-luciferase with dexamethasone, overnight; MG213 cells expressing E1A, Rb sequestered; DMSO wells 0%, reference activator 100%. activation, % at 9.1 µM. hit rate 30% among 3,500. AID 652260, 2013;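 active = activation above its plate's cutoff, the mean activation of tested wells plus 3 SD, cut at about 7.9% in these data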
# GAL4-VP16 Luc = GAL4-VP16 luciferase reporter activation, counter-screen for SMARCA2 (BRM) activator project, cell-based, pG5luc, luminescence, high throughput; shares compounds with SMARCA2 activ; HEK293 GAL4-VP16 pG5luc reporter; scaled: DMSO wells 0%, SAHA wells 100%; activation, % at 9.1 µM; hit rate 41% among 3,500; AID 686939, 2013;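 active = activation above the solvent-only control well mean plus 3 SD, averaged across control plates, cut at about 5.2% in these data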
# Active calls of the source: *; x = no result shown. Hits are enriched below; roughly 2.1% of the tested compounds scored in any of these assays.
SMILES,MC4R antag cAMP,SMARCA2 activ,CFTR F508del cor,MC4R ag barr,SMARCA2 conf,GAL4-VP16 Luc
N#C/C(=C\c1ccc([N+](=O)[O-])cc1)c1ccccn1,1,10*,3,-2,6,6.7*
O=C(N/N=C/c1ccc2c(c1)OCO2)c1sc2cc(Cl)ccc2c1Cl,-3,-3,x,0,x,x
C[C@@H]1CN([C@@H](C)CO)C(=O)c2c(c3ccccc3n2C)-c2ccccc2CO[C@H]1CN(C)CC1CC1,x,x,-1,x,x,x
O=C(/C=C/Nc1ccccc1F)c1ccc(Br)cc1,2,17*,x,-2,4,14*
N#C/C(=C(/O)c1ccc(F)cc1)c1nc2ccccc2s1,15,8.8*,1,-1,-3,8.9*
C[C@@H]1CN([C@@H](C)CO)C(=O)c2cccc(NC(=O)CCCCCC(=O)Nc3ccccc3N)c2O[C@@H]1CN(C)C(=O)NC1CCCCC1,x,x,-3,x,x,x
CSc1ccc(/C=N/NC(=O)c2cccc(O)c2)cc1,-9,9.6*,x,-3,6,14*
CCOCCCn1c(SCc2nc3ccccc3s2)nc2ccccc2c1=O,-6,1,x,-1,x,x
CCOC(=O)c1c(C)[nH]c(C(=O)COC(=O)c2ccco2)c1C,-2,10*,-1,0,7,0
Cc1noc(C)c1-c1ccc(C(=O)Nc2ccc(C(C)C)cc2)c2occc12,14,-3,-1,4,x,x
CCN(CC)S(=O)(=O)c1cc(C(=O)OCC(=O)NC2CCCc3ccccc32)ccc1C (configuration not stated),7,11*,x,3,-3,-1
COc1ccccc1C#Cc1ccc([C@H]2[C@@H](CO)N3CCCCN(C(=O)C4CC4)C[C@H]23)cc1,x,x,-1,x,x,x
COc1ccc(S(=O)(=O)Nc2cccc3c2O[C@@H](CN(C)S(=O)(=O)c2cccs2)[C@@H](C)CN([C@@H](C)CO)C3=O)cc1,x,x,0,x,x,x
S=C1c2ccccc2CN1c1ccccc1,2,10*,x,-2,4,3
O=C(Nc1ccc(Br)cc1Cl)c1cnccn1,-7,9.4*,1,0,12*,4
CN(/N=C/c1cccnc1)c1cnc2ccccc2n1,-8,9.0*,0,-1,19*,11*
O=C(N[C@H]1CC[C@@H](CCNS(=O)(=O)c2ccccc2)O[C@@H]1CO)c1cccc(F)c1,x,x,2,x,x,x
C[C@@H]1CN([C@H](C)CO)C(=O)Cc2cc(NC(=O)CCCCCC(=O)Nc3ccccc3N)ccc2O[C@H]1CN(C)C(=O)Nc1ccccc1,x,x,-3,x,x,x
COc1ccc(-c2cc(C(=O)OCC(=O)c3c(N)n(C)c(=O)n(C)c3=O)c3ccccc3n2)cc1,14,-4,2,-1,x,x
COC(=O)N/N=C(\C)c1ccccc1Br,0,8.0*,x,-1,9.1*,0
O=C(c1ccco1)N(Cc1cccnc1)C(c1ccccc1)c1nc2ccccc2[nH]1 (configuration not stated),x,8.6*,3,x,11*,6.1*
CC(NC(=O)Cc1ccccc1)C(=O)O (configuration not stated),-1,1,-2,0,x,x
O=C(CC1CCCC1)Nc1ccc2c(c1)CCC2,-2,9.0*,x,-1,13*,2
C[C@H](CO)N1C[C@H](C)[C@H](CN(C)C)Oc2ccc(NC(=O)C3CCCCC3)cc2CC1=O,x,x,-2,x,x,x
COc1cccc(CNCc2ccc(OC)cc2OC)c1,10,-5,3,-1,x,x
SMILES,MC4R antag cAMP,SMARCA2 activ,CFTR F508del cor,MC4R ag barr,SMARCA2 conf,GAL4-VP16 Luc
COc1cccc(NC(=O)C[C@@H]2CC[C@@H]3[C@H](COc4ccc(NC(=O)C5CCC5)cc4C(=O)N3C)O2)c1,x,x,-2,x,x,x
COc1cccc(S(=O)(=O)N[C@H]2CC[C@@H](CC(=O)NCc3ccc(F)cc3)O[C@H]2CO)c1,x,x,1,x,x,x
O=C(COC(=O)c1ccc(Cl)nc1)Nc1ccc2c(c1)CCC2,4,9.1*,-1,-1,-1,0
CCOC(=O)c1cnc(SCC(=O)c2ccccc2)nc1N,-8,14*,x,-2,13*,9.0*
CN1CCN(CCCNC(=O)c2ccc(/C=C3\Sc4ccccc4N(Cc4ccc(F)cc4)C3=O)cc2)CC1,-5,4,1,3,x,x
Cc1ccc2nc(Cl)c(C3CC(c4cccs4)=NN3S(C)(=O)=O)cc2c1 (configuration not stated),8,11*,4,-1,-1,1
O=C(Nc1ccccc1)N1N=C(c2cccs2)CC1c1cccs1 (configuration not stated),-1,-5,x,1,x,x
CCCC#Cc1ccc2c(c1)[C@@H]1[C@@H](CCN1S(=O)(=O)c1ccccc1)[C@@H](CO)N2C,x,x,0,x,x,x
CCN(CC)CCNc1ccc(C)c2sc3ccc(O)cc3c(=O)c12,-10,8.4*,4,0,18*,5
CCc1ccc(OCC(=O)NC(=S)Nc2ccc(F)cc2)c(Br)c1,4,8.9*,x,7,4,3
COC(=O)c1ccc(OCC(=O)c2ccccc2)cc1,0,12*,x,0,11*,8.5*
O=C(Nc1ccc(F)cc1)Nc1ccc2c(c1)CCC2,2,3,0,-1,x,x
Cc1ccc(-c2noc(CN3CCCCC3)n2)cc1,-5,8.3*,x,0,4,9.1*
Cc1noc(C)c1S(=O)(=O)Nc1cccc2c1O[C@H](CN(C)C(=O)Nc1cccc3ccccc13)[C@H](C)CN([C@@H](C)CO)C2=O,x,x,0,x,x,x
CC(=O)Nc1ccc(Nc2nc(C)nc3c2oc2ccccc23)cc1,-4,1,x,-1,x,x
CC1(C)CC(=O)C/C(=N/NC(=O)c2ccc(-c3ccccc3)cc2)C1,16,-1,x,-1,x,x
CCCSc1nnc(NC(=O)Nc2ccc(C)cc2)s1,7,8.0*,-1,6,0,1
CC(C)(C)SCCNC(=O)COc1ccccc1,16,4,x,1,x,x
O=C(C[C@H]1CC[C@H]2[C@@H](COC[C@H](O)CN2CC2CCOCC2)O1)NCC1CC1,x,x,-1,x,x,x
CCOc1ccc2cc(C#N)c(SCC(=O)N3CCC(C)CC3)nc2c1,16,-3,x,-1,x,x
